# Assays:
# neuronal tubulin = assay: fluorescence-enhanced tubulin polymerization assay; format: biochemical; conditions: ratio of tubulin polymerization ED50 values
# 231-BR cells = assay: MTT in vitro cytotoxicity assay; format: cell-based; conditions: Homo sapiens, 72 h, read-out: IC50 values and maximal toxicity
# Method in brief: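 231-BR cells seeded at 2,000/well 24 h before compound addition. Ethanol drug stocks were serially diluted into culture medium and added to triplicate wells, then cultured 72 h. Viable cells were read by MTT, normalized to drug-free viable cells at endpoint. At least 3 independent experiments.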
# 231-BR primary tumors = assay: breast primary tumor model; format: in vivo, mouse
# 231-BR brain metastases = assay: experimental brain metastasis model; format: in vivo, mouse
# [1] = test system: experimental brain metastases; conditions: 2 experimental brain metastasis models, radiolabeled drug; cited from earlier work
# [2] = test system: intracerebrally implanted MDA-MB-435, Lu7187 and Lu7466 tumor cells; conditions: cited from earlier work; for growth of intracerebrally implanted tumor cells: MDA-MB-435, Lu7187 and Lu7466 cells
# [3] = test system: breast cancer brain metastases; conditions: phase II, cited from earlier work
# [4] = test system: breast cancer brain metastases; conditions: phase II, cited from earlier work; remark: listed apart in the source
# [5] = mice, favorable half-life; cited from earlier work
structure (smiles),measurement,setting,value
CC(=O)O[C@@]12CO[C@@H]1C[C@H](O)[C@@]1(C)C(=O)[C@H](O)C3=C(C)[C@@H](OC(=O)[C@H](O)[C@@H](NC(=O)OC(C)(C)C)c4ccccc4)C[C@@](O)([C@@H](OC(=O)c4ccccc4)[C@H]21)C3(C)C [Docetaxel],ED50 compound/ ED50 paclitaxel,neuronal tubulin,1.07
same,IC50,231-BR cells,< 10 nM
CC(=O)O[C@H]1C(=O)[C@@]2(C)[C@H]([C@H](OC(=O)c3ccccc3)[C@]3(O)C[C@H](OC(=O)[C@H](O)[C@@H](NC(=O)c4ccccc4)c4ccccc4)C(C)=C1C3(C)C)[C@]1(OC(C)=O)CO[C@@H]1C[C@@H]2O [Paclitaxel],IC50,231-BR cells,< 10 nM
same,amount of acetylated tubulin-α in primary tumors,"231-BR primary tumors; 18 mg/kg i.v. every 4 days ×3, immunofluorescence",increase
same,estimated tumor growth rate (slope) of log10 tumor volume,"231-BR primary tumors; 18 mg/kg i.v. every 4 days ×3 from day 37, days 41 to 48",−0.0450 ± 0.00743
same,prevention of brain metastatic colonization,"231-BR brain metastases; 18 mg/kg ×3, early or late, all points not significant",ineffective
same,"Ki67-positive 231-BR cells in brain metastases (proliferation), mean","231-BR brain metastases; day 28, 48 hours after final late 18 mg/kg treatment, vehicle 56.0% ± 2.22%",54.4% ± 1.91%
same,experimental lesions with sufficient uptake to show a cytotoxic response,[1],10%
same,growth of intracerebrally implanted tumor cells,[2],nonsignificant effects
C=CC[C@H]1C(=O)C(C)(C)[C@@H](O)CC(=O)O[C@H](c2ccc3sc(C)nc3c2)C[C@@H]2O[C@]2(C)CCC[C@H](C)[C@@H]1O [Sagopilone],growth of intracerebrally implanted tumor cells,[2],reduced the growth
same,weight loss,[2],6%
same,BBB penetration,"[2]; mice, favorable AUC and half-life",crossed the BBB
same,patients achieving partial responses,"[3]; progressive brain metastases after whole brain radiation therapy, two patients",13.3%
same,median progression-free survival,[3],1.4 months
same,overall survival,[3],5.3 months
C/C(=C\c1csc(C)n1)[C@@H]1C[C@@H]2O[C@]2(C)CCC[C@H](C)[C@H](O)[C@@H](C)C(=O)C(C)(C)[C@@H](O)CC(=O)N1 [ixabepilone],IC50,231-BR cells,< 10 nM
same,toxicity of initial doses,"231-BR brain metastases; mice, initial 2 doses of 5 mg/kg",significant toxicity
C/C(=C\c1csc(C)n1)[C@@H]1C[C@@H]2O[C@]2(C)CCC[C@H](C)[C@H](O)[C@@H](C)C(=O)C(C)(C)[C@@H](O)CC(=O)O1 [patupilone],"partial responses, patients",[4]; 6 of 31,19%
same,"stable disease, patients",[4]; 9 of 31,29%
same,incidence of peripheral neuropathy,[4],27%
same,brain distribution,[5],Significant brain distribution

# From paper PMC7489285 (Molecular cancer therapeutics, 2012)
